# According to ChEMBL document CHEMBL1148307, “Non-peptidic small-molecule inhibitors of the single-chain hepatitis C virus NS3 protease/NS4A cofactor complex discovered by structure-based NMR screening” (J Med Chem, 2004):
# “And” between values parts separate entries of the source, which are not always exact repeats. Equal values may be shown once.
# Target: T1, NS3 (Hepatitis C virus, UniProt A3EZJ3)
# Test: Dissociation constant for HCV NS3 protease substrate binding site; protein precipitation at 1:2 compound [100 uM]/protein ratio
# Set-up: species or system Hepacivirus hominis
# Conditions: not given; call rule not given here
# How it was run: (§1)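 Uniformly 15N-labeled single-chain ns4a–ns3p, 0.2 mM, in 75 mM potassium phosphate pH 6.5, 20 mM DTT, 95/5% H2O/D2O, 0.015% sodium azide. Spectra were recorded with and without compound at several compound concentrations. KD and bound shift were fitted by nonlinear least squares to a single-site binding equation, with total compound and protein concentrations known.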
# T1 sequence (A3EZJ3 whole entry): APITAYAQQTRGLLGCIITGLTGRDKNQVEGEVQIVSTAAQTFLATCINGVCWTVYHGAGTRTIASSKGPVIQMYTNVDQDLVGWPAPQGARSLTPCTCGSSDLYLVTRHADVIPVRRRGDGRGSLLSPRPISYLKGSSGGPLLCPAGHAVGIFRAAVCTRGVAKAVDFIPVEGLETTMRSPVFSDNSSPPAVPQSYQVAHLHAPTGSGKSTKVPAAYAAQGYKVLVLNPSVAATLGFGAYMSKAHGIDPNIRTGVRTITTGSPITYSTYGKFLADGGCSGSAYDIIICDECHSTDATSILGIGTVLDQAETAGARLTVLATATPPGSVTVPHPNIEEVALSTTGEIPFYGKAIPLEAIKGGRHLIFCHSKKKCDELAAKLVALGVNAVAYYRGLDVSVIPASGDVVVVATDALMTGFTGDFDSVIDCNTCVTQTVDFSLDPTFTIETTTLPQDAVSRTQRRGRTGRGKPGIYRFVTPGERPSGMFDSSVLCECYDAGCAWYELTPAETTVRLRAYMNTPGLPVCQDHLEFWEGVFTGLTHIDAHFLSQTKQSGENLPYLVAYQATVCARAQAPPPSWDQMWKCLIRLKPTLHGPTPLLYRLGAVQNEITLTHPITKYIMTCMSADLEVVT
row,Structure (SMILES),Kd
1,O=C(O)C(Cc1cc(I)c(O)c(I)c1)c1ccc(-c2ccccc2)cc1 (configuration not stated),No Delta CS
2,CC(C)c1ccc(C(Cc2cc(I)c(O)c(I)c2)C(=O)O)cc1 (configuration not stated),No Delta CS
3,O=C(O)C(Cc1cc(I)c(O)c(I)c1)c1ccc2ccccc2c1 (configuration not stated),No Delta CS

# Target: T1, NS3
# Test: Dissociation constant for HCV NS3 protease substrate binding site
# Set-up: species or system Hepacivirus hominis
# Conditions: not given
# How it was run: as §1
row,Structure (SMILES),Kd
1,CC(C)(C)OC(=O)N[C@H](Cc1cc(I)c(O)c(I)c1)C(=O)O,Active
2,CCOC(=O)C(Cc1cc(I)c(O)c(I)c1)c1ccccc1 (configuration not stated),Not Active
3,Oc1c(I)cc(CCc2ccncc2)cc1I,Not Active
4,O=C(c1ccc(Cl)cc1)c1cccc(Cl)c1C(=O)O,Insoluble
5,CC(=O)N[C@H](Cc1cc(I)c(O)c(I)c1)C(=O)O,Active
6,CC(C)(C)OC(=O)N[C@@H](Cc1cc(I)c(O)c(I)c1)C(=O)O,Active
7,COc1ccc(C(=O)c2cc(OC)ccc2C(=O)O)cc1,Insoluble

# Same assay, conditions: read-out: Kd
row,Structure (SMILES),Kd
1,O=C(O)c1cc2cc(Br)ccc2[nH]1,200 µM
2,O=C(O)c1cc2ccc(Cl)cc2[nH]1,400 µM
3,Cc1ccc2[nH]c(C(=O)O)cc2c1,1200 µM
4,COc1ccc2[nH]c(C(=O)O)cc2c1,4000 µM
5,COc1ccc(C(=O)c2ccc[nH]2)cc1,> 20 µM
6,COc1ccc(NC(=O)c2ccccc2C(=O)O)cc1,22000 µM
7,COC(=O)[C@H](N)Cc1cc(I)c(O)c(I)c1,> 2500 µM
8,O=C(O)c1ccccc1Oc1ccc(Cl)cc1,7000 µM
9,Nc1ccc(CC(C(=O)O)c2ccccc2)cc1 (configuration not stated),> 8000 µM
10,Cc1ccc(N)cc1NC(=O)c1ccc(N)cc1,100000 µM
11,COC(=O)c1cccc(C(=O)c2ccc(Cl)cc2)c1C(=O)O,> 10000 µM
12,O=C(O)COc1c(I)cc(CC(C(=O)O)c2ccccc2)cc1I (configuration not stated),> 8000 µM
13,O=C(O)c1cc2ccccc2s1,1700 µM
14,O=C(O)c1cc2c(Cl)cccc2[nH]1,800 µM
15,Nc1ccc(C(=O)c2ccccc2)cc1,> 30 µM and ~20 µM
16,CC(=O)c1ccc(OCCC(=O)O)cc1,> 20000 µM
17,CON(C)C(=O)Nc1ccc(O)c(C(F)(F)F)c1,8000 µM
18,COc1ccc(NC(=O)C(C)(C)C)cc1,> 100 µM
19,O=C(O)c1ccccc1C(=O)c1ccc(C(F)(F)F)cc1,4000 µM
20,Nc1ccc(C(=O)c2cccnc2N)cc1,70000 µM
21,Cn1c(C(=O)O)cc2ccccc21,8100 µM
22,O=C(O)c1cc2cc(Cl)ccc2o1,2200 µM
23,O=C(/C=N/O)Nc1ccc(C(=O)O)cc1,> 250 µM
24,O=C(O)c1cc2cccc(Cl)c2[nH]1,1400 µM
25,O=C(CCCl)Nc1ccc(O)cc1,55000 µM
26,Nc1ccc(C(=O)Nc2ccc(Cl)c(N)c2)cc1,20000 µM

row,Structure (SMILES),Kd
1,O=C(O)CCCc1cc(I)c(O)c(I)c1,140 µM
2,COc1ccc(N)cc1NC(=O)c1ccc(N)cc1,> 20000 µM
3,O=C(O)C(Cc1cc(Br)c(O)c(Br)c1)c1ccccc1 (configuration not stated),> 8000 µM
4,O=C(O)Cc1ccccc1C(=O)c1ccc(Cl)cc1,4000 µM
5,Nc1ccc(C(=O)c2ccc(N)cc2)cc1,> 20000 µM
6,CN(C)C(=O)c1cccc(C(=O)c2ccc(Cl)cc2)c1C(=O)O,> 10000 µM
7,O=C(O)c1ccccc1C(=O)c1ccc(Cl)cc1,~3 µM
8,O=C(O)c1ccc(O)cc1C(=O)c1ccc(O)cc1,> 10000 µM
9,COc1ccc(NC(=O)C(C)C)cc1,70000 µM
10,O=C(O)c1ccccc1C(=O)c1ccc(F)cc1,~4000 µM
11,O=C(O)CC(c1ccccc1)c1cc(I)c(O)c(I)c1 (configuration not stated),40 µM
12,O=C(O)C(Cc1ccc(O)cc1)c1ccccc1 (configuration not stated),> 8000 µM
13,Nc1cc(O)nc(-c2cc(I)c(O)c(I)c2)n1,~230 µM
14,COc1ccc(C(=O)C2CC2)cc1,> 20000 µM
15,COc1ccc(NC(=O)CCC(=O)O)cc1,> 110000 µM
16,CN(C)C(=O)Nc1ccc(O)c(C(F)(F)F)c1,12000 µM
17,O=C(O)CCCc1ccc(C(=O)c2ccccc2C(=O)O)cc1,40000 µM
18,O=C(O)CCc1cc(I)c(O)c(I)c1,90 µM
19,COc1ccc(C(=O)c2ccccc2C(=O)O)cc1,1000 µM
20,CC(C)C(=O)Nc1ccc(O)cc1,17000 µM
21,Cc1ccc(C(=O)c2ccccc2C(=O)O)cc1,1600 µM
22,CC1(C(=O)Nc2ccc(O)cc2)CC1,8400 µM
23,CC(C)C(=O)Nc1ccc(O)c(C(F)(F)F)c1,8000 µM
24,O=C(O)C(Cc1cc([N+](=O)[O-])c(O)c([N+](=O)[O-])c1)c1ccccc1 (configuration not stated),> 8000 µM
25,O=C(O)c1cc(I)c(O)c(I)c1,420 µM
26,O=C(O)c1cc2cccc(Br)c2[nH]1,1000 µM

row,Structure (SMILES),Kd
1,O=C(O)c1ccccc1Cc1ccc(O)cc1,> 7000 µM
2,COc1ccc(NC(=O)C2(C)CC2)cc1,> 60000 µM
3,COc1ccc2sc(C(=O)O)cc2c1,8000 µM
4,COc1ccc(CC(C(=O)O)c2ccccc2)cc1 (configuration not stated),> 8000 µM
5,O=C(O)c1ccccc1C(=O)c1cccc(Cl)c1,> 10000 µM
6,Cc1ccc(NC(=O)c2ccc(N)cc2)c(N)c1,> 20000 µM
7,O=C(O)c1cc2ccccc2o1,6400 µM
8,O=C(O)C(F)(F)C(F)(F)C(=O)O,~5.2 µM
9,COc1c(I)cc(CC(C(=O)O)c2ccccc2)cc1I (configuration not stated),> 1600 µM
10,c1ccc2c(c1)NC1SCCCN21 (configuration not stated),~1.9 µM
11,O=C(O)c1ccccc1C(=O)c1ccc(O)cc1,1600 µM
12,CC(=O)c1ccc(OCC(=O)O)cc1,> 20000 µM
13,Cc1ccc(C(=O)O)c(C(=O)c2ccc(O)cc2)c1,> 5000 µM
14,O=C(O)c1cc(Br)ccc1C(=O)c1ccc(O)cc1,> 600 µM
15,CC1(C(=O)Nc2ccc(O)c(C(F)(F)F)c2)CC1,690 µM
16,CNC(=O)Nc1ccc(C(=O)O)cc1,> 210000 µM
17,O=C(O)c1ccccc1Cc1ccc(Cl)cc1,> 7000 µM
18,O=C(O)c1ccccc1Oc1ccc(F)cc1,7000 µM
19,O=C(O)c1cc2cc(Cl)ccc2[nH]1 [5-CHLOROINDOLE-2-CARBOXYLIC ACID],300 µM
20,O=C(O)c1cc2cc(F)ccc2[nH]1 [5-FLUOROINDOLE-2-CARBOXYLIC ACID],2.9 µM
21,Nc1ccc(C(=O)O)cc1 [AMINOBENZOIC ACID],> 40000 µM
22,O=C(O)c1cc2ccccc2[nH]1 [INDOLE-2-CARBOXYLIC ACID],12000 µM
23,O=C(O)C(Cc1cc(I)c(O)c(I)c1)c1ccccc1 (configuration not stated) [IODOALPHIONIC ACID],110 µM
24,CCC(=O)Nc1ccc(O)cc1 [PARAPROPAMOL],34000 µM

# Target: T1, NS3
# Test: Inhibition constant for HCV NS3 protease substrate binding site
# Set-up: species or system Hepacivirus hominis
# Conditions: not given
row,Structure (SMILES),Ki [µM]
1,CC(C)(C)OC(=O)c1ccccc1C(=O)c1ccc(OCCCOC(=O)N[C@@H](Cc2cc(I)c(O)c(I)c2)C(=O)OC(C)(C)C)cc1,1
2,CC(C)(C)OC(=O)N[C@H](Cc1cc(I)c(O)c(I)c1)C(=O)O,260
3,Cc1ccc(S(=O)(=O)NNC(=S)c2ccccc2)cc1,650
4,O=C(O)CCCc1cc(I)c(O)c(I)c1,180
5,O=C(O)CC(c1ccccc1)c1cc(I)c(O)c(I)c1 (configuration not stated),100
6,O=C(N[C@@H](Cc1cc(I)c(O)c(I)c1)C(=O)O)OCCCOc1ccc(C(=O)c2ccccc2C(=O)O)cc1,0.8
7,O=C(O)CCc1cc(I)c(O)c(I)c1,80
8,O=C(O)c1cc(I)c(O)c(I)c1,600
9,CC(=O)N[C@H](Cc1cc(I)c(O)c(I)c1)C(=O)O,210
10,CC(C)(C)OC(=O)N[C@@H](Cc1cc(I)c(O)c(I)c1)C(=O)O,310
11,O=C(O)C(Cc1cc(I)c(O)c(I)c1)c1ccccc1 (configuration not stated) [IODOALPHIONIC ACID],140
